Results as given in PubChem BioAssay.
Results filed as inconclusive are left out. Activity calls are given as the source filed them.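 How the source made its calls, unless noted: active means RAM network inhibition above 8.4% in each of two replicates, 3 SD over the compound average; inconclusive means above 8.4% inhibition in only one replicate; inactive means 8.4% inhibition or less in each replicate.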

Experiments:
[1] = S. cerevisiae growth inhibition in permissive medium (OD615), pilot counter-assay for S. cerevisiae lifespan shortening project, permissive growth control (AID 705;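 active means growth inhibition above 25% in both replicates, a cutoff set 3 SD above the mean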); conditions: OD615, 24 h, at 10 µM, stronger effect = higher value
How it was run: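 Test system: Saccharomyces cerevisiae strain carrying genetically modified DeaD replicative-lifespan system; buffer or medium: SC raffinose/galactose permissive medium; dosing: one dose 10 µM, DMSO 0.25% final; times: 24 h exposure, 30 °C; measured by: OD at 615 nm; read-out basis: growth inhibition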

[2] = S. cerevisiae growth inhibition in restrictive medium, OD615, pilot screen, restrictive growth control, yeast lifespan reduction project (AID 706;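 active means growth inhibition above a set limit, 3 SD over mean compound inhibition, in both replicates, cut at about 43% in these data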;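 further: modified DeaD lifespan yeast strain shifted to restrictive glucose medium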); conditions: OD615, 48 h, at 10 µM, stronger effect = higher value
How it was run: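 material = engineered S. cerevisiae DeaD strain | buffer or medium = glucose-based CSMM-D restrictive medium | dosing = one concentration, 10 µM final, 0.25% DMSO | schedule = 4 h pre-growth plus 48 h compound exposure, 30 °C | detection = OD615 absorbance reading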

[3] = doxorubicin toxicity protection in MRP-1 cells – H69AR cells, CellTiter-Glo, duplicate, MRP-1 activator project, pilot screen (AID 807;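 active means viability increase at or above a cutoff of the median across tested compounds plus 3 SD, cut at about 8.5% in these data, passing the limit was not always enough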;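 further: compound pretreatment 18-22 h then 72 h combined with doxorubicin; 0% = doxorubicin alone and 100% = vehicle without doxorubicin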); conditions: H69AR viability with doxorubicin, CellTiter-Glo luminescence; at 10 µM; stronger effect = higher value
[4] = viability of PTEN-null HCT116 cells – cell-based, HCT116 clonal line, CellTiter-Glo, pilot screen (AID 824;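 active means viability at or below 27.92% in each of two runs, the all-compound median minus 4 SD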;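 further: 0% = 20 µM Hyamine control and 100% = vehicle cell control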); conditions: HCT116 PTEN-deleted viability, 60 h, at 10 µM, stronger effect = lower value
[5] = RAM pathway blockade in budding yeast – dse1pr::URA3 reporter, 5-FOA selection, pilot screen (AID 869;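 active means inhibition over a set limit, the all-compound mean plus 3 SD, in both replicate runs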;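 further: 0% = DMSO wells with no growth and 100% = 10 µM 1-NA-PP1 with full growth; RAM network block rescues cells from 5-FOA so hits raise OD615 growth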); conditions: S. cerevisiae dse1pr::URA3 5-FOA growth, OD615, 2 d; at 10 µM; stronger effect = higher value; strain carries analog-sensitive mutant Cbk1 kinase
[6] = RAM signaling pathway blockade in yeast – S. cerevisiae, Pdr1DBD-CYC8 efflux-inhibited sensitized strain, primary screen (AID 1298);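 further: 0% = DMSO untreated cells without growth and 100% = 10 µM 1-NA-PP1 full growth; higher means more yeast growth rescued from 5-FOA killing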; conditions: S. cerevisiae cbk1-as DSE1-URA3 strain, 5-FOA growth OD615, 2 d; at 50 µM; stronger effect = higher value

O=C(CN1CCCCC1)Nc1ccc(F)c(Cl)c1
inactive: growth inhibition [1] 5.67% | growth inhibition [2] 4.63% | viability increase [3] -2.13% | viability [4] 98.4% | inhibition [5] 1.7% | RAM network inhibition [6] -0.11%

CCNc1nc2c(c(=O)n(C)c(=O)n2C)n1Cc1ccc(Cl)cc1
inactive: growth inhibition [1] -6.92% | growth inhibition [2] -2.02% | viability increase [3] -2.02% | viability [4] 58.3% | inhibition [5] -0.48% | RAM network inhibition [6] 1.98%

CCCn1c(C(C)NC(=O)c2ccccc2)nc2ccccc21 (centres undefined)
inactive: growth inhibition [1] -8.46% | growth inhibition [2] -6.87% | viability increase [3] -2.18% | viability [4] 97.6% | inhibition [5] 2.92% | RAM network inhibition [6] 5.38%

C/C(CC(O)c1ccc2ccccc2n1)=N/O (centres undefined)
inactive: growth inhibition [1] 1.34% | growth inhibition [2] 1.94% | viability increase [3] -0.7% | viability [4] 103% | inhibition [5] 0.445% | RAM network inhibition [6] 1.08%
